Screening results from PubChem.
L major viab = Leishmania major promastigote growth inhibition, primary screen. actives 9% (n = 200,000). Leishmania major promastigotes, resazurin fluorescence viability. inhibition, % at 10 µM; in the data active = inhibition above about 50%;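 also: promastigotes grown with compound for 44 hours at 28 °C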
Mdm2-MdmX inh = inhibitors of human Mdm2-MdmX association, primary screen, cell-based, luminescence, split luciferase, SaOS-2, uHTS | SaOS-2 split-luciferase Mdm2/MdmX complementation | inhibition, % at 8 µM | actives 3% (n = 330,000) | AID 485346, 2010;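 active = inhibition of at least 50% at 8 µM in the primary screen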
Target sequence (O15151 whole entry, looked up): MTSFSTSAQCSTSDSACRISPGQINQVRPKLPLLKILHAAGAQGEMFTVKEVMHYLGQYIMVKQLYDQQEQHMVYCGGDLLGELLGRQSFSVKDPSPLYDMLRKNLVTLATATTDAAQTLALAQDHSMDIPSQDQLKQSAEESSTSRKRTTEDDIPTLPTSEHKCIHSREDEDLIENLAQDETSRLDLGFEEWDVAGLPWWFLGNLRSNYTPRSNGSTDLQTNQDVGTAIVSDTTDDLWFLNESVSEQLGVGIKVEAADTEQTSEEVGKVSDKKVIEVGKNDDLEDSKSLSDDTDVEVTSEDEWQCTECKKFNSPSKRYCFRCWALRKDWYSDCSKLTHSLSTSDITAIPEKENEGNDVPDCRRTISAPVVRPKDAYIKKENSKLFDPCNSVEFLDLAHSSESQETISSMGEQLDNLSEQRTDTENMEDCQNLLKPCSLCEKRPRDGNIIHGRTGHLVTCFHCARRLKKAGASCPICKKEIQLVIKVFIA
Target sequence (Q00987 whole entry, looked up): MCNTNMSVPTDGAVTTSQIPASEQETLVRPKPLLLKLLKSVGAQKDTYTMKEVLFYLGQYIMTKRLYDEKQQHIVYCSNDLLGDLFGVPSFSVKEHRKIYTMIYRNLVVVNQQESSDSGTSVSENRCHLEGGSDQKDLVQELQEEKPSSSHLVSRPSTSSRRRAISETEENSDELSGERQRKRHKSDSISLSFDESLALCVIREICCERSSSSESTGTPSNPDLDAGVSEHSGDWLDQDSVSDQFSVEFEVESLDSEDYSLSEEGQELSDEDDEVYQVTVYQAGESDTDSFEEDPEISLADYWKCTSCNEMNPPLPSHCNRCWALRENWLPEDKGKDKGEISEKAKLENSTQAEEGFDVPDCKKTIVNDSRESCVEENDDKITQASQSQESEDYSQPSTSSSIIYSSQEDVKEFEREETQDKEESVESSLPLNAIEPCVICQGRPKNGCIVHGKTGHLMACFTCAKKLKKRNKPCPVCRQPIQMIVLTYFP
SKKanGAS inh = S. pyogenes SKKanGAS growth inhibitors in kanamycin, primary screen, streptokinase expression inhibitor project, SKKanGAS strain, BacTiter-Glo luminescence; AID 1662, 2009; 6 h; inhibition, % at 7.5 µM; actives 1.3% (n = 300,000);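 active = mean replicate score, as percent of positive control median, at least 50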;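 also: strain carries kanamycin resistance gene driven by streptokinase promoter and grows in 40 µg/ml kanamycin; loss of luminescence reflects streptokinase promoter inhibition or plain growth inhibition; 0% = median of DMSO wells and 100% = positive control at its reference dose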
Beta cell apopt = inhibitors of cytokine-induced beta cell apoptosis, primary screen, luminescence. actives 0.8% (n = 300,000). protection from apoptosis, % (no concentration beside the values). AID 435005, 2010. INS-1E cytokine-induced death, ATP luminescence, 48 h; percent of positive-control rescue, neutral wells zero;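 active = Every replicate reaches about 75%, or at least half do and their mean reaches it too, limit read from the data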;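 also: 0% = cytokine-treated negative control wells and 100% = positive control rescue; higher means more ATP so stronger rescue from cytokine killing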
T cruzi inh = inhibitors of intracellular T. cruzi growth, primary screen, luminescence, NIH3T3 host cells; T. cruzi beta-gal in NIH3T3, 90 h; inhibition, % (concentration not given with the values); actives 1.4% (n = 300,000);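 active = mean inhibition across valid replicates above about 55%, limit read from the data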;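 also: signal also drops with host cell toxicity which is not excluded here; 0% = plate median of DMSO wells and 100% = zero luminescence signal; higher percent means less beta-gal luminescence so fewer parasites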
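System: mouse NIH/3T3 fibroblasts infected with β-gal-expressing T. cruzi Tulahuen C4 / Input: NIH/3T3 cells, 5,000 per well / Buffer or medium: Low-serum DMEM with 2% FBS / Probe or stimulus: 5000 reporter trypomastigotes per well / Schedule: ≥90 h infection period, 3 h prior cell attachment / Measured by: GalScreen luminescence, 60 min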
CSC inhib = cancer stem cell viability inhibitors, primary screen, luminescence | AID 2717, 2010 | inhibition, % at 7.5 µM | cancer stem cell-like cells viability | actives 1.1% (n = 300,000); in the data active = inhibition above about 75%; tested in HMLE shEcad cells
Starred values were filed as active, the others as inactive; ? = inconclusive; / = not tested or not shown. The list is not random: actives were taken first. Their share in the collection is about 9.4%.

SMILES	L major viab	Mdm2-MdmX inh	SKKanGAS inh	Beta cell apopt	T cruzi inh	CSC inhib
CC1=NN(C(=O)CSCc2ccccc2)C(O)(c2ccc(F)cc2)C1 (stereo unspecified)	99*	15	9	0	6	-15
NC(=O)c1oc2ccccc2c1NC(=O)c1ccc(F)cc1	-5	-15	-5	-4	-12	-8
Cc1nn(C)cc1C1Nc2ccccc2C(=O)N1O (stereo unspecified)	-2	10	7	7	4	-5
CC(C)(O)CCC(C)(C)O	/	16	/	-1	/	-5
COc1ccccc1N1CCN(C(=O)c2ccc3[nH]c4c(c3c2)CCCC4)CC1	9	10	7	-28	22	18
COc1ccc(N2CCN(C(=O)c3ccc(CS(=O)c4cccc(C)c4)o3)CC2)cc1 (stereo unspecified)	/	27	7	-6	-4	-5
CCc1ccc(C2CC(c3ccccc3)Nc3nc(N)nn32)cc1 (stereo unspecified)	9	4	10	-1	24	-23
c1ccc(C(c2ccccc2)N2CCN(C(c3ccccn3)c3nnnn3C3CCCC3)CC2)cc1 (stereo unspecified)	57*	25	0	16	5	-4
COc1ccc(CCNC(=O)[C@@H](NC(=O)c2ccccc2F)C(C)C)cc1OC	-2	7	1	4	-5	-2
COc1cc(OC)cc(-c2c(C#Cc3ccsc3)c3cc(-c4ccc(N(C)C)nc4)ccc3n2C)c1	/	17	/	0	/	10
O=C(Nc1ccccc1C(F)(F)F)c1ccc(CN2CCC(Cc3ccccc3)CC2)cc1	64*	33	-6	7	33	20
COCCn1c(SCC(=O)N2CCc3ccccc3C2)nc2cc(Cl)ccc2c1=O	60*	27	3	-11	12	-8
O=C(c1cccc(Cl)c1)N1CCCc2ccccc21	/	15	3	/	4	-8
COc1ccc(OC(=O)COc2cc(C)ccc2C)cc1	/	-3	-4	2	-6	-3
O=C(c1cnn2c1NC(c1ccc(Br)cc1)CC2C(F)(F)F)N1CCN2CCCC2C1 (stereo unspecified)	0	15	7	6	29	80*
Cc1ccc2[nH]c3c(c2c1)CN(C(=O)CN1CCN(c2cccc(C)c2C)CC1)CC3	66*	10	19	-8	34	/
CN(C)Cc1ccccc1Sc1cccc2ccccc12	97*	/	0	6	4	3
CNC(CC(=O)c1ccc([N+](=O)[O-])cc1)C(Cl)(Cl)Cl (stereo unspecified)	100*	/	/	4	/	76*
CCOC(=O)C(=CN=C(N)Nc1nc2ccccc2o1)C(=O)OCC	56*	-16	0	-4	-16	8
CC(C)NC(=O)/C(C#N)=C/c1cccc(NC(=O)c2ccccc2Cl)c1	100*	24	5	4	-19	3
O=S(=O)(c1ccc(F)c(F)c1F)N1CCN(c2ncnc3sccc23)CC1	/	31	/	87*	/	40
COc1ccc(OC)c(/C(O)=C/C(=O)C(=O)Nc2cc(C)ccc2OC)c1	93*	11	11	3	-11	-10
OC(COc1ccccc1F)CN1CCC(Cc2ccccc2)CC1 (stereo unspecified)	/	-1	5	/	16	11
O=C(NCC1(N2CCOCC2)CCCCC1)c1cccc(S(=O)(=O)N2CCc3ccccc3C2)c1	64*	-2	0	11	26	/
COC(=O)c1ccc(NC(=S)NC2c3ccccc3CC2O)cc1 (stereo unspecified)	14	10	4	/	-7	-11
SMILES	L major viab	Mdm2-MdmX inh	SKKanGAS inh	Beta cell apopt	T cruzi inh	CSC inhib
CC(NC(=O)C(Cc1ccccc1)NC(=O)c1ccccc1)C(=O)O (stereo unspecified)	85*	-5	6	2	-20	8
Cc1ccc(CCNC(=O)c2ccc(CS(=O)(=O)Cc3ccccc3F)o2)cc1	75*	-6	2	0	-3	0
Cc1ccc(NC(=O)COc2ccc(CCO)cc2-n2nc3ccccc3n2)cc1C	7	19	20	1	57*	60
O=C(CCC1CCCN(c2ncccn2)C1)NCc1ccccc1F (stereo unspecified)	-6	6	-12	-1	9	-16
CC(OC(=O)Cn1[nH]c(=O)c2ccccc2c1=O)C(=O)Nc1ccc(F)cc1Cl (stereo unspecified)	/	10	1	-4	-4	-3
CN(Cc1ccn[nH]1)C(=O)C1CCC(=O)N(Cc2cccc(C(F)(F)F)c2)C1 (stereo unspecified)	/	17	3	/	-18	/
CNS(=O)(=O)c1ccc(C(C)(C)C)cc1	-7	11	2	-3	4	-13
O=C1NN(c2cccc(Br)c2)C(=O)/C1=C\c1ccccc1	/	13	3	-17	8	109*
Nc1nc(NCCCN2CCOCC2)nc(Nc2ccc(Cl)cc2)c1[N+](=O)[O-]	/	15	2	2	24	9
COc1cccc(NC(=O)C(Cc2ccccc2)n2cccc2)c1 (stereo unspecified)	/	16	3	3	-8	-12
Cc1ccc(C(=O)N/N=C/c2ccc([N+](=O)[O-])s2)cc1	99*	22	?	-56	58*	-1
COc1cc2c(cc1OC)CC(C(=O)NCc1ccccc1)NC2 (stereo unspecified)	/	-33	3	-7	-5	0
CCc1nnc(NC(=O)CSc2nnc(-c3ccccc3OC)n2-c2ccc(C)cc2)s1	57*	4	3	1	1	-15
O=C(NCCCn1ccnc1)c1noc2c1CCCC2	-5	-9	-7	-2	-14	-4
Cc1ccccc1-c1nnc(-c2cccs2)o1	0	-47	5	-3	2	-3
COC(=O)c1[nH]c2cc(C)ccc2c1NC(=O)CN1CCCc2ccccc21	0	26	3	-7	59*	8
O=C(CCN1C(=O)C2C3CCC(C3)C2C1=O)Nc1ccc([N+](=O)[O-])cc1 (stereo unspecified)	3	-30	-6	2	-5	17
O=C(OCC(=O)N1CCOCC1)c1ccccc1OCc1ccc(Cl)cc1	/	-33	/	5	/	/
Cc1ccc2cc(C(c3nnnn3C3CCCC3)N(Cc3cccnc3)Cc3ccco3)c(=O)[nH]c2c1 (stereo unspecified)	25	17	6	-8	-5	-7
C/C(=N\NC(=O)c1cc(C)nc2ccccc12)c1ccncc1	/	-14	-4	-3	-4	/
O=[N+]([O-])c1ccc(-c2nnc(CNC3CCCC3)o2)cc1	1	7	0	-1	-3	-15
Cc1ccc(-c2csc3nc(SCC(N)=O)n(Cc4ccccc4)c(=O)c23)cc1	52*	28	15	-2	18	25
